These results are taken from ChEMBL document CHEMBL1146533, “Antimicrobial and antiparasitic (+)-trans-hexahydrodibenzopyrans and analogues from Machaerium multiflorum” (J Nat Prod, 2003).

Data set [1] deals with Aspergillus fumigatus. Nature of the data set: Antimicrobial activity against Aspergillus fumigatus ATCC 90906 by modified NCCLS method. It counts as functional, organism-based.
For data set [2], the system named is Candida albicans. Description: Antimicrobial activity against Candida albicans ATCC 90028 by modified NCCLS method. It counts as functional, organism-based.
The test system of a further data set is Cryptococcus neoformans. Description: Antimicrobial activity against Cryptococcus neoformans ATCC 90113 by modified NCCLS method. It counts as functional, organism-based.
Data set [3] concerns Mycobacterium intracellulare. Description: Antimicrobial activity against Mycobacterium intracellular by Alamar blue assay. It counts as functional, organism-based. For orientation: Alamar Blue is a resazurin reagent that responds to reducing activity.
Data set [4] has as its system Staphylococcus aureus. Nature of the data set: Antimicrobial activity against Staphylococcus aureus ATCC 29213 by modified NCCLS method. It counts as functional, organism-based.
In data set [5] the test system is Staphylococcus aureus. Description: Antimicrobial activity against methicillin-resistant Staphylococcus aureus ATCC 43300 by modified NCCLS method. It counts as functional, organism-based.
The subject of data set [6] is Candida albicans. Description: Antifungal activity against Candida albicans ATCC 90028 at 50 ug/mL by modified NCCLS method. It counts as functional, organism-based.
In data set [7] the test system is Aspergillus fumigatus. Description: Antimicrobial activity against Aspergillus fumigatus ATCC 90906 at 50 ug/mL by modified NCCLS method. It counts as functional, organism-based.
The test system of data set [8] is Mycobacterium intracellulare. Description: Antimicrobial activity against Mycobacterium intracellular at 50 ug/mL by Alamar blue assay. It counts as functional.
For data set [9], the system named is Plasmodium falciparum. Description: Antimalarial activity against chloroquine-sensitive Plasmodium falciparum D6. It counts as functional, organism-based.
A further data set relates to Vero. Nature of the data set: Cytotoxicity against african green monkey Vero cells at 4.7 ug/mL. It counts as cell-based. The note with it: chlorocebus sabaeus.
Data set [10] in a line: Selectivity index, ratio of IC50 for african green monkey (Cercopithecus aethiops) Vero cells to IC50 for chloroquine-sensitive Plasmodium falciparum D6. It counts as toxicity, cell-based. The note with it: read-out: Ratio IC50. An outline of the steps:
(§1)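 Selectivity index calculated as IC50 in Vero cells divided by IC50 against P. falciparum.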

For the next data set, the system named is Leishmania donovani. Nature of the data set: Antileishmanial activity against Leishmania donovani promastigotes after 72 hrs. It counts as functional, organism-based.
Data set [11] in a line: Selectivity index, ratio of IC50 for african green monkey (Cercopithecus aethiops) Vero cells to IC50 for chloroquine-sensitive Plasmodium falciparum W2. It counts as toxicity, cell-based. The note with it: read-out: Ratio IC50. An outline of the steps: as §1
For data set [12], the system named is Plasmodium falciparum. Nature of the data set: Antimalarial activity against chloroquine-resistant Plasmodium falciparum W2. It counts as functional, organism-based.

≈ marks a conversion by molar mass, not a printed value. Calls of active or inactive are those of the source.

As usually defined, the MIC is the least concentration at which growth counts as inhibited. Take `C[C@@H]1[C@H](O)[C@@H](C)/C=C/C=C/C=C/C=C/C=C/C=C/C=C/[C@H](O[C@@H]2O[C@H](C)[C@@H](O)[C@H](N)[C@@H]2O)C[C@@H]2O[C@](O)(C[C@@H](O)C[C@@H](O)[C@H](O)CC[C@@H](O)C[C@@H](O)CC(=O)O[C@H]1C)C[C@H](O)[C@H]2C(=O)O` [AMPHOTERICIN B]: the MIC against Aspergillus fumigatus [1] stood at 1.25 µg/mL (≈ 1.35 µM); with Candida albicans [2] it was 0.31 µg/mL (≈ 0.335 µM); against Cryptococcus neoformans, 0.63 µg/mL (≈ 0.682 µM).
The term IC50 denotes the concentration at which inhibition is half-maximal. As usually defined, the MBC is the smallest concentration meeting the test's criterion for killing. In data set [3], `O=C(O)c1cn(C2CC2)c2cc(N3CCNCC3)c(F)cc2c1=O` [CIPROFLOXACIN] yielded an IC50 of 0.45 µg/mL (≈ 1.36 µM) and an MIC of 0.63 µg/mL (≈ 1.9 µM). In the data set with Staphylococcus aureus [4], this molecule came in with an IC50 of 0.15 µg/mL (≈ 0.453 µM). Also, in the data set with Staphylococcus aureus [5], the MBC is 0.31 µg/mL (≈ 0.936 µM) and it took 0.31 µg/mL (≈ 0.936 µM) to inhibit growth (MIC).
For the molecule `C=C(C)[C@H]1CC[C@H](C)C[C@@H]1c1c(O)cc(/C=C/c2ccccc2)cc1O` [MACHAERIDIOL A], the MIC was determined as 12.5 µg/mL (≈ 35.9 µM) in the data set on Aspergillus fumigatus [1]; 50 µg/mL (≈ 143 µM) against Candida albicans [2]; 12.5 µg/mL (≈ 35.9 µM) in [3]; 1.56 µg/mL (≈ 4.48 µM) in the data set on Staphylococcus aureus [4]; 1.56 µg/mL (≈ 4.48 µM) against Staphylococcus aureus [5]. The IC50 with Candida albicans [2] came out at 3.5 µg/mL (≈ 10 µM); in [3], 7 µg/mL (≈ 20.1 µM); in the data set on Cryptococcus neoformans, 15 µg/mL (≈ 43 µM); in the data set on Staphylococcus aureus [4], 1 µg/mL (≈ 2.87 µM); with Staphylococcus aureus [5], 1 µg/mL (≈ 2.87 µM). The outcome in the data set on Candida albicans [6], in the data set with Cryptococcus neoformans and with Aspergillus fumigatus [7] was inactive. Further, the MBC in the data set on Staphylococcus aureus [4] worked out at 3.13 µg/mL (≈ 8.98 µM); with Staphylococcus aureus [5], 3.13 µg/mL (≈ 8.98 µM); in data set [8] it was 50 µg/mL (≈ 143 µM).
For orientation: IC90 means the concentration at which the effect reaches the 90% level. Take `C=C(C)[C@H]1CC[C@H](C)C[C@@H]1c1c(O)cc(/C=C/c2ccccc2O)cc1O` [MACHAERIDIOL B]: the IC50 in the data set on Plasmodium falciparum [9] is 0.64 µg/mL (≈ 1.76 µM); in the data set on Candida albicans [2], 2 µg/mL (≈ 5.49 µM); in the data set on Leishmania donovani, 0.9 µg/mL (≈ 2.47 µM); in the data set on Cryptococcus neoformans it was 3.5 µg/mL (≈ 9.6 µM); with Staphylococcus aureus [4], 2.6 µg/mL (≈ 7.13 µM); in the data set on Plasmodium falciparum [12], 0.22 µg/mL (≈ 0.604 µM). The molecule also came in with an IC50 with Staphylococcus aureus [5] of 2 µg/mL (≈ 5.49 µM). The MIC against Aspergillus fumigatus [1] came to 10 µg/mL (≈ 27.4 µM); against Candida albicans [2] it was 6.25 µg/mL (≈ 17.1 µM); in the data set with Staphylococcus aureus [4], 6.25 µg/mL (≈ 17.1 µM); in the data set with Staphylococcus aureus [5], 6.25 µg/mL (≈ 17.1 µM). For the same molecule, the Activity entry in the data set on Vero was “Non-toxic”. Also, the selectivity ratio in data set [10] was over 7.4; in [11], over 22. Also, in the data set with Leishmania donovani, the 90% effect level (IC90) was put at 8 µg/mL (≈ 21.9 µM). For the same molecule, the result (in data set [3]; in the data set with Candida albicans [6]; with Aspergillus fumigatus [7]) was inactive. In addition, the MBC against Staphylococcus aureus [4] and against Staphylococcus aureus [5] was 6.25 µg/mL (≈ 17.1 µM) throughout.
In the case of `C=C(C)[C@H]1CC[C@H](C)C[C@@H]1c1c(O)cc(-c2cc3ccccc3o2)cc1O` [MACHAERIDIOL C], the IC50 turned out to be 3.3 µg/mL (≈ 9.1 µM) in the data set on Plasmodium falciparum [9]; 45 µg/mL (≈ 124 µM) in the data set on Candida albicans [2]; 3 µg/mL (≈ 8.28 µM) with Leishmania donovani; 10 µg/mL (≈ 27.6 µM) in data set [3]; 25 µg/mL (≈ 69 µM) with Cryptococcus neoformans; 3 µg/mL (≈ 8.28 µM) in the data set on Staphylococcus aureus [4]. Further, the IC50 in the data set on Plasmodium falciparum [12] was found to be 2.5 µg/mL (≈ 6.9 µM); in the data set on Staphylococcus aureus [5], 3.5 µg/mL (≈ 9.66 µM). The outcome (with Aspergillus fumigatus [1]; in data set [8]) was inactive. The Activity result with Vero is “Non-toxic”. Also, the selectivity ratio is over 1.4 in data set [10] and over 1.9 in data set [11]. It took 10 µg/mL (≈ 27.6 µM) to reach the 90% level in the data set with Leishmania donovani (IC90). Moreover, the MIC in data set [3] was determined as 25 µg/mL (≈ 69 µM); in the data set on Staphylococcus aureus [4], 6.25 µg/mL (≈ 17.2 µM); in the data set on Staphylococcus aureus [5], 6.25 µg/mL (≈ 17.2 µM). The MBC against Staphylococcus aureus [4] and in the data set with Staphylococcus aureus [5] was 12.5 µg/mL (≈ 34.5 µM) throughout.
For `C[C@H]1CC[C@H]2[C@H](C1)c1c(O)cc(/C=C/c3ccccc3O)cc1OC2(C)C` [MACHAERIOL C], the IC50 was 3 µg/mL (≈ 8.23 µM) with Plasmodium falciparum [9]; 20 µg/mL (≈ 54.9 µM) in the data set with Candida albicans [2]; 6 µg/mL (≈ 16.5 µM) with Leishmania donovani; 20 µg/mL (≈ 54.9 µM) in [3]; 40 µg/mL (≈ 110 µM) in the data set on Cryptococcus neoformans; 0.65 µg/mL (≈ 1.78 µM) with Staphylococcus aureus [4]. Further, the results for the IC50 in the data set on Plasmodium falciparum [12] and in the data set on Staphylococcus aureus [5] were 3.7 µg/mL (≈ 10.2 µM) and 0.7 µg/mL (≈ 1.92 µM), respectively. The results for the MIC in the data set with Aspergillus fumigatus [1], in the data set with Staphylococcus aureus [4] and in the data set on Staphylococcus aureus [5] were 100 µg/mL (≈ 274 µM), 1.56 µg/mL (≈ 4.28 µM) and 1.56 µg/mL (≈ 4.28 µM), respectively. Besides, in the data set on Vero, the Activity result was “Non-toxic”. Moreover, the selectivity ratio in data set [10] is 1.6; in data set [11], 1.3. Further, the 90% effect level with Leishmania donovani (IC90) was put at 12 µg/mL (≈ 32.9 µM). Also, the MBC in the data set with Staphylococcus aureus [4] was determined as 6.25 µg/mL (≈ 17.1 µM); in the data set with Staphylococcus aureus [5] it was 12.5 µg/mL (≈ 34.3 µM). Also, the outcome in the data set on Aspergillus fumigatus [7] was inactive.
Turning to `C[C@@H]1C[C@@H]2c3c(O)cc(-c4cc5ccccc5o4)cc3OC(C)(C)[C@H]2C[C@H]1O` [MACHAERIOL D], the result (in the data set with Aspergillus fumigatus [1]; with Candida albicans [2]; in data set [3]; with Cryptococcus neoformans; with Staphylococcus aureus [5]) was inactive. In addition, the IC50 in the data set with Staphylococcus aureus [4] turned out to be 25 µg/mL (≈ 66.1 µM); with Staphylococcus aureus [5], 30 µg/mL (≈ 79.3 µM). The molecule further gave an MIC in the data set on Staphylococcus aureus [4] of 50 µg/mL (≈ 132 µM).
As to `N=C(N)c1ccc(OCCCCCOc2ccc(C(=N)N)cc2)cc1` [PENTAMIDINE], in the data set with Leishmania donovani, the IC50 came to 0.42 µg/mL (≈ 1.23 µM) and the concentration for an effect of 90% (IC90) is 1.5 µg/mL (≈ 4.41 µM).
